Measured values from ChEMBL document CHEMBL1949580, “Multi-component synthesis and in vitro and in vivo anticancer activity of novel arylmethylene bis-isoxazolo[4,5-b]pyridine-N-oxides” (Eur J Med Chem, 2012).
In brackets after ≈: the same amount, converted by molar mass.

Columns and labels:
HeLa = test: Cytotoxicity against human HeLa cells after 48 hrs by MTT assay; format: functional, cell-based
In short: (§1)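 Cells in medium with 10% FBS, 5% CO₂, 37 °C, seeded from a 1 × 10⁵ cells/mL suspension. Test solutions from DMSO stocks (final <1% DMSO) added after 24 h. Exposure 48 h, then MTT 2.5 mg/mL for 2 h, formazan dissolved in DMSO, read at 490 nm. IC₅₀ is 50% OD reduction versus untreated, from dose-response curves. Mean of three independent determinations.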

[1] = Cytotoxicity against […] after 48 hrs by MTT assay; format: functional, cell-based; conditions: Mus musculus, Ehrlich; in short: as §1
MCF7 = test: Cytotoxicity against human MCF7 cells after 48 hrs by MTT assay; format: functional, cell-based; conditions: MCF7, 48 h; in short: as §1
[2] = Antitumor activity against […] xenografted in Swiss albino mouse liquid tumor model assessed as change in body weight at 5 mg/kg, ip qd for 9 days measured after 14 days (reference value: 12.2 +/- 0.75 g); format: functional, Ehrlich; conditions: route intraperitoneal
In short: (§2)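 EAC cells (0.2 mL of 2 × 10⁶ cells/mouse) injected ip on day 0. Daily ip dosing began 24 h later. Ten mice per group. Tumor volume, packed cell volume and viable tumor cell count read by Trypan blue method, alongside body weight. Values are mean ± SEM versus tumor control. Cisplatin 5 mg/kg served as the positive control.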

[3] = Anticancer activity against […] xenografted in Swiss albino mouse liquid tumor model assessed as host survival at 5 mg/kg, ip qd for 9 days (reference value: 13.7 +/- 0.03 days); format: functional, Ehrlich; conditions: route intraperitoneal
Mus musculus [4] = test: Toxicity in human EAC cells xenografted Swiss albino mouse liquid tumor model assessed as change hemoglobin level at 5 mg/kg, ip qd for 9 days (reference value: 5.75 +/- 0.655 mg); format: organism-based, Ehrlich; parameters: dose 5 mg/kg, route intraperitoneal; conditions: in vivo, 216 h
[5] = Anticancer activity against […] xenografted in Swiss albino mouse liquid tumor model assessed as increase in host lifespan at 5 mg/kg, ip qd for 9 days measured after 14 days; format: functional, Ehrlich; conditions: route intraperitoneal
[6] = Anticancer activity against […] xenografted in Swiss albino mouse liquid tumor model assessed as tumor volume at 5 mg/kg, ip qd for 9 days measured after 14 days (reference value: 12.1 +/- 0.89 mL); format: functional, Ehrlich; conditions: route intraperitoneal; in short: as §2
[7] = Anticancer activity against […] xenografted in Swiss albino mouse liquid tumor model assessed as packed cell volume at 5 mg/kg, ip qd for 9 days measured after 14 days by trypan blue staining (reference value: 2.75 +/- 0.49 mm); format: functional, Ehrlich; conditions: route intraperitoneal; in short: as §2
[8] = Anticancer activity against […] xenografted in Swiss albino mouse liquid tumor model assessed as viable tumor cells per 10^7 cells at 5 mg/kg, ip qd for 9 days measured after 14 days by trypan blue staining (reference value: 6.39 +/- 0.51 10^7/mL); format: functional, Ehrlich; conditions: route intraperitoneal; in short: as §2
[9] = Antitumor activity against […] xenografted in Swiss albino mouse liquid tumor model assessed as change in body weight at 10 mg/kg, ip qd for 9 days measured after 14 days (reference value: 12.2 +/- 0.75 g); format: functional, Ehrlich; conditions: route intraperitoneal; in short: as §2
[10] = Anticancer activity against […] xenografted in Swiss albino mouse liquid tumor model assessed as host survival at 10 mg/kg, ip qd for 9 days (reference value: 13.7 +/- 0.03 days); format: functional, Ehrlich; conditions: route intraperitoneal
Mus musculus [11] = test: Toxicity in […] xenografted Swiss albino mouse liquid tumor model assessed as change hemoglobin level at 10 mg/kg, ip qd for 9 days (reference value: 5.75 +/- 0.655 mg); format: organism-based, Ehrlich; parameters: dose 10 mg/kg, route intraperitoneal; conditions: in vivo, 216 h
[12] = Anticancer activity against […] xenografted in Swiss albino mouse liquid tumor model assessed as increase in host lifespan at 10 mg/kg, ip qd for 9 days measured after 14 days; format: functional, Ehrlich; conditions: route intraperitoneal
[13] = Anticancer activity against […] xenografted in Swiss albino mouse liquid tumor model assessed as tumor volume at 10 mg/kg, ip qd for 9 days measured after 14 days (reference value: 12.1 +/- 0.89 mL); format: functional, Ehrlich; conditions: route intraperitoneal; in short: as §2
[14] = Anticancer activity against […] xenografted in Swiss albino mouse liquid tumor model assessed as packed cell volume at 10 mg/kg, ip qd for 9 days measured after 14 days by trypan blue staining (reference value: 2.75 +/- 0.49 mm); format: functional, Ehrlich; conditions: route intraperitoneal; in short: as §2
[15] = Anticancer activity against […] xenografted in Swiss albino mouse liquid tumor model assessed as viable tumor cells per 10^7 cells at 10 mg/kg, ip qd for 9 days measured after 14 days by trypan blue staining (reference value: 6.39 +/- 0.51 10^7/mL); format: functional, Ehrlich; conditions: route intraperitoneal; in short: as §2
Mus musculus [16] = test: Toxicity in human EAC cells xenografted Swiss albino mouse liquid tumor model assessed as change in RBC cell count at 5 mg/kg, ip qd for 9 days (reference value: 2.74 +/- 0.081 million/mm3); format: organism-based, Ehrlich; parameters: dose 5 mg/kg, route intraperitoneal; conditions: in vivo, 216 h
Mus musculus [17] = test: Toxicity in […] xenografted Swiss albino mouse liquid tumor model assessed as change WBC cell count at 5 mg/kg, ip qd for 9 days (reference value: 20.6 +/- 0.545 10^3/mm3); format: organism-based, Ehrlich; parameters: dose 5 mg/kg, route intraperitoneal; conditions: in vivo, 216 h
Mus musculus [18] = test: Toxicity in human EAC cells xenografted Swiss albino mouse liquid tumor model assessed as change in RBC cell count at 10 mg/kg, ip qd for 9 days (reference value: 2.74 +/- 0.081 million/mm3); format: organism-based, Ehrlich; parameters: dose 10 mg/kg, route intraperitoneal; conditions: in vivo, 216 h
Mus musculus [19] = test: Toxicity in […] xenografted Swiss albino mouse liquid tumor model assessed as change WBC cell count at 10 mg/kg, ip qd for 9 days (reference value: 20.6 +/- 0.545 10^3/mm3); format: organism-based, Ehrlich; parameters: dose 10 mg/kg, route intraperitoneal; conditions: in vivo, 216 h
Mus musculus [20] = test: Toxicity in human EAC cells xenografted Swiss albino mouse liquid tumor model assessed as change in lymphocyte cell count at 5 mg/kg, ip qd for 9 days (reference value: 23 +/- 0.567 %); format: organism-based, Ehrlich; parameters: dose 5 mg/kg, route intraperitoneal; conditions: in vivo, 216 h
Mus musculus [21] = test: Toxicity in human EAC cells xenografted Swiss albino mouse liquid tumor model assessed as change in lymphocyte cell count at 10 mg/kg, ip qd for 9 days (reference value: 23 +/- 0.567 %); format: organism-based, Ehrlich; parameters: dose 10 mg/kg, route intraperitoneal; conditions: in vivo, 216 h
Mus musculus [22] = test: Toxicity in human EAC cells xenografted Swiss albino mouse liquid tumor model assessed as change in neutrophil cell count at 5 mg/kg, ip qd for 9 days (reference value: 73 +/- 1.25 %); format: organism-based, Ehrlich; parameters: dose 5 mg/kg, route intraperitoneal; conditions: in vivo, 216 h
Mus musculus [23] = test: Toxicity in human EAC cells xenografted Swiss albino mouse liquid tumor model assessed as change in neutrophil cell count at 10 mg/kg, ip qd for 9 days (reference value: 73 +/- 1.25 %); format: organism-based, Ehrlich; parameters: dose 10 mg/kg, route intraperitoneal; conditions: in vivo, 216 h
Mus musculus [24] = test: Toxicity in […] xenografted Swiss albino mouse liquid tumor model assessed as change in monocytes cell count at 5 mg/kg, ip qd for 9 days (reference value: 2.4 +/- 0.12 %); format: organism-based, Ehrlich; parameters: dose 5 mg/kg, route intraperitoneal; conditions: in vivo, 216 h
Mus musculus [25] = test: Toxicity in human EAC cells xenografted Swiss albino mouse liquid tumor model assessed as change in monocytes cell count at 10 mg/kg, ip qd for 9 days (reference value: 2.4 +/- 0.12 %); format: organism-based, Ehrlich; parameters: dose 10 mg/kg, route intraperitoneal; conditions: in vivo, 216 h

COc1ccc(-c2c[n+]([O-])c3c(C)noc3c2C(c2ccccc2)c2c(-c3ccc(OC)cc3)c[n+]([O-])c3c(C)noc23)cc1
IC50 (HeLa): 47.9 µg/mL (≈ 79.8 µM)
IC50 [1]: 41.7 µg/mL (≈ 69.4 µM)
IC50 (MCF7): 46 µg/mL (≈ 76.5 µM)

Cc1noc2c(C(c3ccccc3)c3c(-c4ccccc4)c[n+]([O-])c4c(C)noc34)c(-c3ccccc3)c[n+]([O-])c12
IC50 (HeLa): 28.6 µg/mL (≈ 52.9 µM)
IC50 [1]: 26.6 µg/mL (≈ 49.2 µM)
IC50 (MCF7): 31.9 µg/mL (≈ 59 µM)
Activity [2]: 10.41 g
MST [3]: 16.4 days
Activity (Mus musculus [4]): 8.08 mg
Activity [5]: 19.7%
Activity [6]: 7.61 mL
Activity [7]: 1.25 mm
Activity [8]: 4.05 ×10⁷ /ml
Activity [9]: 7.7 g
MST [10]: 22.1 days
Activity (Mus musculus [11]): 9.3 mg
Activity [12]: 61.31%
Activity [13]: 4.5 mL
Activity [14]: 0.94 mm
Activity [15]: 3.27 ×10⁷ /ml
Activity (Mus musculus [16]): 3.02 million/mm3
Activity (Mus musculus [17]): 18.48 ×10³ /mm3
Activity (Mus musculus [18]): 3.88 million/mm3
Activity (Mus musculus [19]): 13.92 ×10³ /mm3
Activity (Mus musculus [20]): 31%
Activity (Mus musculus [21]): 49%
Activity (Mus musculus [22]): 54%
Activity (Mus musculus [23]): 39%
Activity (Mus musculus [24]): 2%
Activity (Mus musculus [25]): 1.6%

Cc1ccccc1C(c1c(-c2ccccc2)c[n+]([O-])c2c(C)noc12)c1c(-c2ccccc2)c[n+]([O-])c2c(C)noc12
IC50 (HeLa): 62.4 µg/mL (≈ 113 µM)
IC50 [1]: 65.1 µg/mL (≈ 117 µM)
IC50 (MCF7): 60.7 µg/mL (≈ 109 µM)

COc1ccccc1C(c1c(-c2ccccc2)c[n+]([O-])c2c(C)noc12)c1c(-c2ccccc2)c[n+]([O-])c2c(C)noc12
IC50 (HeLa): 65.5 µg/mL (≈ 115 µM)
IC50 [1]: 51.8 µg/mL (≈ 90.9 µM)
IC50 (MCF7): 57.3 µg/mL (≈ 101 µM)

Cc1noc2c(C(c3ccccc3Cl)c3c(-c4ccccc4)c[n+]([O-])c4c(C)noc34)c(-c3ccccc3)c[n+]([O-])c12
IC50 (HeLa): 79 µg/mL (≈ 137 µM)
IC50 [1]: 70.4 µg/mL (≈ 122 µM)
IC50 (MCF7): 72.1 µg/mL (≈ 125 µM)

Cc1noc2c(C(c3ccc(Cl)cc3)c3c(-c4ccccc4)c[n+]([O-])c4c(C)noc34)c(-c3ccccc3)c[n+]([O-])c12
IC50 (HeLa): 70.7 µg/mL (≈ 123 µM)
IC50 [1]: 60.6 µg/mL (≈ 105 µM)
IC50 (MCF7): 74.3 µg/mL (≈ 129 µM)

Cc1ccc(-c2c[n+]([O-])c3c(C)noc3c2C(c2ccccc2)c2c(-c3ccc(C)cc3)c[n+]([O-])c3c(C)noc23)cc1
IC50 (HeLa): 42 µg/mL (≈ 73.9 µM)
IC50 [1]: 48.4 µg/mL (≈ 85.2 µM)
IC50 (MCF7): 44.3 µg/mL (≈ 77.9 µM)

Cc1noc2c(C(c3ccccc3)c3c(-c4ccccc4O)c[n+]([O-])c4c(C)noc34)c(-c3ccccc3O)c[n+]([O-])c12
IC50 (HeLa): 32.8 µg/mL (≈ 57.3 µM)
IC50 [1]: 36.3 µg/mL (≈ 63.4 µM)
IC50 (MCF7): 33.5 µg/mL (≈ 58.6 µM)
Activity [2]: 11 g
MST [3]: 14.8 days
Activity (Mus musculus [4]): 5.96 mg
Activity [5]: 8.02%
Activity [6]: 10.69 mL
Activity [7]: 2.13 mm
Activity [8]: 5.21 ×10⁷ /ml
Activity [9]: 8.89 g
MST [10]: 18 days
Activity (Mus musculus [11]): 7.02 mg
Activity [12]: 31.38%
Activity [13]: 8.29 mL
Activity [14]: 1.69 mm
Activity [15]: 4.07 ×10⁷ /ml
Activity (Mus musculus [16]): 2.72 million/mm3
Activity (Mus musculus [17]): 19.9 ×10³ /mm3
Activity (Mus musculus [18]): 3.3 million/mm3
Activity (Mus musculus [19]): 18.8 ×10³ /mm3
Activity (Mus musculus [20]): 26%
Activity (Mus musculus [21]): 40%
Activity (Mus musculus [22]): 65%
Activity (Mus musculus [23]): 51%
Activity (Mus musculus [24]): 2.3%
Activity (Mus musculus [25]): 1.9%

Cc1noc2c(C(c3ccccc3)c3c(-c4ccc(Cl)cc4)c[n+]([O-])c4c(C)noc34)c(-c3ccc(Cl)cc3)c[n+]([O-])c12
IC50 (HeLa): 70.2 µg/mL (≈ 115 µM)
IC50 [1]: 78.3 µg/mL (≈ 129 µM)
IC50 (MCF7): 79 µg/mL (≈ 130 µM)

Cc1noc2c(C(c3ccccc3)c3c(-c4ccc([N+](=O)[O-])cc4)c[n+]([O-])c4c(C)noc34)c(-c3ccc([N+](=O)[O-])cc3)c[n+]([O-])c12
IC50 (HeLa): 80 µg/mL (≈ 127 µM)
IC50 [1]: 75.5 µg/mL (≈ 120 µM)
IC50 (MCF7): 76.2 µg/mL (≈ 121 µM)
